The results in this text go back to ChEMBL document CHEMBL1123823, “[1-Desamino, 7-lysine, 8-arginine]vasotocin: attachment of reporter groups and affinity ligands through the lysine side chain” (J Med Chem, 1987).

Where a SMILES comes first, the peptide text is derived from it. Bridges are numbered along the chain shown (N, C = ends). [ ]: non-standard residue; d: D form. The star is where a group is joined. Benzoyl(4-N3) = [N-]=[N+]=Nc1ccc(C(=O)*)cc1; Mpa = O=C(O)CCS

A short description of assay [1]: Toad bladder hydroosmotic activity was determined. In kind it is functional. As to conditions: read-out: ED50 (the source's name). In outline: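 Osmometric measurement of bladder water permeability. Bladders were suspended in humidified air, and paper disks holding 8 μL of hypertonic Ringer's, with or without peptide at various concentrations, were placed on the outer surface of the bladder wall. The Ringer's contained NaCl 110, KCl 3.5, CaCl₂ 1, MgCl₂ 1, glucose 5.5 and Tris-HCl 10 mmol/L, pH 7.5, 236 mOsm/kg H₂O. Dose-response curves were constructed.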

Assay [2] deals with Rattus norvegicus. Description: Antidiuretic activity was determined in water loaded, ethanol-anesthetized rats. The assay is classed as functional, Urine.
The subject of assay [3] is Rattus norvegicus. Description: (§1) Pressor activity was determined in urethane-anesthetized, phenoxybenzamine treated rats. The assay is classed as functional.
Assay [4] concerns Rattus norvegicus. Described as §1. The assay is classed as functional, organism-based. The note with it: read-out: pA2 (converted).

As for `CC[C@H](C)[C@@H]1NC(=O)[C@H](Cc2ccc(O)cc2)NC(=O)CCSSC[C@@H](C(=O)N[C@@H](CCCCN)C(=O)N[C@@H](CCCN=C(N)N)C(=O)NCC(N)=O)NC(=O)[C@H](CC(N)=O)NC(=O)[C@H](CCC(N)=O)NC1=O` ([Mpa]YIQNCKRG-NH2; disulfide 1-6), in assay [1], the EC50 was found to be 22 nM. Further, the Antidiuretic activity in assay [2] was 29 U/mg. Besides, the Pressor activity in assay [3] was 0 U/mg. In assay [2], `CC[C@H](C)[C@@H]1NC(=O)[C@H](Cc2ccc(O)cc2)NC(=O)[C@@H](N)CSSC[C@@H](C(=O)N2CCC[C@H]2C(=O)N[C@@H](CCCN=C(N)N)C(=O)NCC(N)=O)NC(=O)[C@H](CC(N)=O)NC(=O)[C@H](CCC(N)=O)NC1=O` [VASOTOCIN] (H-CYIQNCPRG-NH2; disulfide 1-6) registered an Antidiuretic activity of 231 U/mg. Moreover, the Pressor activity in assay [3] was 160 U/mg.

With `N=C(N)NCCC[C@H](NC(=O)[C@@H]1CCCN1C(=O)[C@@H]1CSSC[C@H](N)C(=O)N[C@@H](Cc2ccc(O)cc2)C(=O)N[C@@H](Cc2ccccc2)C(=O)N[C@@H](CCC(N)=O)C(=O)N[C@@H](CC(N)=O)C(=O)N1)C(=O)NCC(N)=O` [VASOPRESSIN], in assay [1], the EC50 was 9.5 nM. Regarding `CC[C@H](C)[C@@H]1NC(=O)[C@H](Cc2ccc(O)cc2)NC(=O)CCSSC[C@@H](C(=O)N[C@@H](CCCCNC(=O)c2ccc(N=[N+]=[N-])cc2)C(=O)N[C@@H](CCCN=C(N)N)C(=O)NCC(N)=O)NC(=O)[C@H](CC(N)=O)NC(=O)[C@H](CCC(N)=O)NC1=O` ([Mpa]YIQNCK(Benzoyl(4-N3))RG-NH2; disulfide 1-6) [listing 1 of 2 here], in assay [4], the Kb was 251 nM. In assay [2], `CC[C@H](C)[C@@H]1NC(=O)[C@H](Cc2ccc(O)cc2)NC(=O)CCSSC[C@@H](C(=O)N[C@@H](CCCCNC(=O)c2ccc(N=[N+]=[N-])cc2)C(=O)N[C@@H](CCCN=C(N)N)C(=O)NCC(N)=O)NC(=O)[C@H](CC(N)=O)NC(=O)[C@H](CCC(N)=O)NC1=O` ([Mpa]YIQNCK(Benzoyl(4-N3))RG-NH2; disulfide 1-6) [listing 2 of 2 here] gave an Antidiuretic activity of 19.7 U/mg. In the case of `CC[C@H](C)[C@@H]1NC(=O)[C@@H](Cc2ccc(O)cc2)NC(=O)CCSSC[C@@H](C(=O)N[C@H](CCCCNC(=O)CCCCC2SCC3NC(=O)NC32)C(=O)N[C@@H](CCCN=C(N)N)C(=O)NCC(N)=O)NC(=O)[C@H](CC(N)=O)NC(=O)[C@@H](CCC(N)=O)NC1=O` (stereo partly drawn), in assay [1], the EC50 worked out at 210 nM. Moreover, the Antidiuretic activity in assay [2] is 4.3 U/mg. For the same compound, the Pressor activity in assay [3] came out at 0 U/mg.

For the compound `CC[C@H](C)[C@@H]1NC(=O)[C@H](Cc2ccc(O)cc2)NC(=O)CCSSC[C@@H](C(=O)N2CCC[C@H]2C(=O)N[C@@H](CCCN=C(N)N)C(=O)NCC(N)=O)NC(=O)[C@H](CC(N)=O)NC(=O)[C@H](CCC(N)=O)NC1=O` ([Mpa]YIQNCPRG-NH2; disulfide 1-6), the Antidiuretic activity in assay [2] was 890 U/mg. In assay [3], the Pressor activity is 256 U/mg.
